In the EternaBench riboswitch data:

System: MS2 coat protein
Test: apparent Kd, MS2 coat protein; higher = weaker binding; RNA-MaP array; theophylline 2 mM where present
Method in brief: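 Stalled E. coli RNA polymerase transcribed each design on Illumina sequencing-chip clusters. The clusters were titrated with SNAP-549-labelled MS2 coat protein, starting at 0.7 or 1.5 nM and doubling up to 3 µM, first without ligand and then with constant ligand, in 100 mM Tris-HCl pH 7.5, 80 mM KCl, 4 mM MgCl2, BSA, DTT, yeast tRNA and Tween-20. Green signal was normalised to red-channel RNA signal and to the control-cluster median Fmax. The apparent Kd is the median of filtered binding-curve fits made for each cluster.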

[1] = designed as: OFF switch for theophylline, no ligand
[2] = ligand present: theophylline, designed as: OFF switch for theophylline
[3] = designed as: ON switch for theophylline, no ligand
[4] = ligand present: theophylline, designed as: ON switch for theophylline

Row | Sequence | apparent Kd [1] [nM] | apparent Kd [2] [nM] | apparent Kd [3] [nM] | apparent Kd [4] [nM]
1 | CGUAUUGUAACUGAUACCAGUGUACUGACAUGAGGAUCACCCAUGUUGGGUUUUGUUGUACACCCUUGGCAGCAGAAUCAAUACG | 68.7 | 122 |  | 
2 | UGACAUUGCUCAGAUACCAGACAUGAGGAUCACCCAUGUACCAAGGUAACCGAAAGGCAUGUCCCUUGGCAGCUGAGCAAUGUCU | 11.1 | 225 |  | 
3 | AGACAUGAGGAUCACCCAUGUAGCAUGGAUACCAGAUCCAGAUUUAUCCCUUGGCAGCUGUGGUAAAGUGAUGGAUUGCUCCUAG | 44.3 | 55.5 |  | 
4 | UUUACAUGAGGAUCACCCAUGUGCCAUGAUACCAGACAUGAAAAUGUCCCUUGGCAGCAUGAGUGAUGCAUCCGAAAGGAUGUUU |  |  | 81.6 | 611
5 | AGCUCAGAGAGUGAUACCAGACUACAUGAGGAUCACCCAUGUUACUUUUAAAUAUCAUGAGUCCCUUGGCAGCACAAGAAGAGCA | 81 | 168 |  | 
6 | AUAAGUAAUGUUUCGUGUUUUAUUACAGAUACCAGACUAUACGUUGUCCCUUGGCAGCUGGAUUACAUGAGGAUCACCCAUGUUG | 19.5 | 35.1 |  | 
7 | UGACAUUGCUCAGAUACCAGACAUGAGGAUCACCCAUGUACCGAGGUACCCGAAAGGAAUGUCCCUUGGCAGCUGAGCAAUGUCU | 10.9 | 152 |  | 
8 | UGAUCCUACAGAGAUACCAGUGCCACUGAGUGACCAGACACAUGAGGAUCACCCAUGUAACACCCUUGGCAGCUCAACUAGAGGG |  |  | 20.4 | 69.7
9 | UAUAGUGUGAUGGAUACCAGCAGAGAAAACGUUUAUCCUAACAUGAGGAUCACCCAUGUAUGCCCUUGGCAGCUGUUGUGUUAUA | 31.7 | 31.8 |  | 
10 | GAUGAUAUUGCAGAUACCAGACACAUGAGGAUCACCCAUGUCGCUGGGUUACUGGAUCGUGUCCCUUGGCAGCUGCGAUAUCAUC | 286 | 69.4 |  | 
11 | GCACCAGGUACGGAUACCAGCUAUAGGCCCAAUGGGCGACAUGAGGAUCACCCAUGUGAUGGCCCUUGGCAGCUGUACCUGGUGC |  |  | 211 | 24.1
12 | AAACGUUGCUGCGAUACCAGACAUGAGGAUCACCCAUGUACCAAGGUAAGAAAAUAACAUGUCCCUUGGCAGCGCAGCAACGAAA | 15.4 | 412 |  | 
13 | AUAACAUGAGGAUCACCCAUGUAAGCAGAUACCAGCUAGGAAACUAGCCCUUGGCAGCUGCAAGGUGAUCCUAAUGCAGCUGCAA | 154 | 119 |  | 
14 | CUCGAGGCCGGUGAUACCAGACACGAAACUAUACAUGAGGAUCACCCAUGUCAAACAACGGUCCCUUGGCAGCAUGGGUGUAUCC |  |  | 68.9 | 64.5
15 | AUAACAUGAGGAUCACCCAUGUAAGGUGAUACCAGACGAAGUAAAGUCCCUUGGCAGCACAAGUAAAGUUACGAAUAUUGAUAGA |  |  | 430 | 47.3
16 | GAUGAUAUUGCAGAUACCAGACACAUGAGGAUCACCCAUGUCGCUGGGUUACUGGGUCGUGUCCCUUGGCAGCUGCGAUAUCAUC | 44 | 339 |  | 
17 | UUAAAUGUGACGGAUACCAGCGUGUUGUAGAACAUGAGGAUCACCCAUGUAGUGAUCAAGCGCCCUUGGCAGCUGGUAUGUUUGA |  |  | 191 | 300
18 | AUUAUCAUGGUCAUAUAUAUUUCGUCAGAUACCAGACUAGAUAUAGUCCCUUGGCAGCUGUUACAUGAGGAUCACCCAUGUUAUU | 121 | 44.5 |  | 
19 | AGAUCUUUCGAAAGAAGGAUCUUGGCUGAUACCAGAGACGAAAGUCUCCCUUGGCAGCAGUGCCAACAUGAGGAUCACCCAUGUA |  |  | 45.8 | 24.1
20 | UCAUUUGAGUGAGAUGUAAGGUAUCAUGAUACCAGUAGAUAAUUAUACCCUUGGCAGCAUAACAUGAGGAUCACCCAUGUACAUG | 22.8 | 24.2 |  | 
21 | AAUAACAUGAGGAUCACCCAUGUAAAAGAUACCAGAUGCAUGAUGAUCCCUUGGCAGCUUAAACGCGAUUGAUUACAAUCGCGAA |  |  | 34.4 | 91.8
22 | CGGUUUGUGAUGGAUACCAGCAGAGAAAAUGUUUAUCCUAACAUGAGGAUCACCCAUGUGUGCCCUUGGCAGCUGUUGUGGGCUG | 50.5 | 84.9 |  | 
23 | GCUUGGGUGGCACAGCCCUGGCAGUGCGAUACCAGCACGGUAACGUGCCCUUGGCAGCGCACAUGAGGAUCACCCAUGUGGUGCG | 69.5 | 345 |  | 
24 | UUAAUGGAGCUUUUAUUUACGAUUUCUGAUACCAGUGUUUCAUUUCACCCUUGGCAGCAGUGACAUGAGGAUCACCCAUGUAAUA |  |  | 25.7 | 22.8
25 | AUCCUCUAGAAUGAUACCAGACCAAACAUGAGGAUCACCCAUGUAUCAGGCAAUUGUUACGUCCCUUGGCAGCAUGUAUGCCGAC |  |  | 27.7 | 28.1
26 | UACACAUGACAUGAUACCAGCCCAUGUGAACAUGAGGAUCACCCAUGUAUGAGGACAUGAGGCCCUUGGCAGCAUGUAUACAUGA |  |  | 10.2 | 10.2
27 | AAGACAUGAGGAUCACCCAUGUGGAGGGAUACCAGCCUGUGUGUGGGCCCUUGGCAGCUUAAAUUUAAUUUAAUUAAAUAAAUUU |  |  | 34.7 | 36.1

Row | Sequence | apparent Kd [1] [nM] | apparent Kd [2] [nM] | apparent Kd [3] [nM] | apparent Kd [4] [nM]
28 | AACAUGAGGAUCACCCAUGUGUCCCUUGAUACCAGUCCCAUGUGAGACCCUUGGCAGCAAACAUGAGGAUCACCCAUGUCCCAUG |  |  | 102 | 142
29 | CAUAAUUUAUCCUAUAAAACUAUUAGUGAUACCAGCACCUCAUGAUGCCCUUGGCAGCACUUACAUGAGGAUCACCCAUGUUUUA |  |  | 172 | 214
30 | ACUCGGUGUUUGUUGCUCCGAGUGUAUGAUACCAGUUAGUUUUAUGGCCCUUGGCAGCAUAGGACAUGAGGAUCACCCAUGUGUU |  |  | 32.6 | 45.7
31 | ACUAGCGCACAUGAUACCAGCGACAUGAGGAUCACCCAUGUACGGCGUGUAUCGAAAGGUUGCCCUUGGCAGCAUGAUAGCGCUG | 13.9 | 255 |  | 
32 | UGGUUUGUGAUGGAUACCAGCAGAGAAAACGUUUAUCCUAACAUGAGGAUCACCCAUGUAUGCCCUUGGCAGCUGUUGUGGGCUA | 32 | 34.9 |  | 
33 | AUCUCAUAGAGUGAUACCAGACUACAUGAGGAUCACCCAUGUUAGAUUUAAAUAUCAUUUGUCCCUUGGCAGCACAUUAAGUACA |  |  | 12.9 | 11.5
34 | CCAUAAGUAACUGAUACCAGUGUACUGACAUGAGGAUCACCCAUGUUGGGUUUUGUUGUACACCCUUGGCAGCAGAAUCUUGUGG | 63 | 90.3 |  | 
35 | GCACCAGGUACGGAUACCAGACGUUGCCAAACAGGGUGACAUGAGGAUCACCCAUGUACUGUCCCUUGGCAGCCGUACCUGGUGC | 22.3 | 653 |  | 
36 | UGUAUGUGAUUUGAUACCAGACCAGCUGGUGGUACAUGAGGAUCACCCAUGUAGGUUUGGGUCCCUUGGCAGCAAAUCGCAUACU |  |  | 47.9 | 30
37 | GCUGUAAGUGCAGAUACCAGCAAGUGAUAUUUCAUAUGACAUGAGGAUCACCCAUGUAACUGCCCUUGGCAGCUGCACUUACAGC |  |  | 213 | 24.9
38 | CCUCAUGUGUAUCACCACAUGAGUGGUGAUACCAGCAUCGAAAGAUGCCCUUGGCAGCACCAACAUGAGGAUCACCCAUGUAAUA |  |  | 352 | 101
39 | UCGUGUAUUUCGGAUACCAGUGAAAUCGAUACAUGAGGAUCACCCAUGUGAGAGGAUGUACACCCUUGGCAGCUGUCUGUAUCUG |  |  | 16.3 | 15.2
40 | AGCAUGUUAUCAGAUACCAGACAUCUUUUAAAACAUAUUACAUGAGGAUCACCCAUGUUGGUCCCUUGGCAGCUGAAAUAUUUCA |  |  | 272 | 39.8
41 | AUUUAUUGUCGUGAUACCAGACAUACAUGAGGAUCACCCAUGUUAAGUAACUUUUUUCAGGUCCCUUGGCAGCACUUUUUAAUUA |  |  | 17.3 | 13.9
42 | ACUCGGUAUGUCUAAUACCGAGAGUAUGAUACCAGUAUGGUGACAUACCCUUGGCAGCAUGGGACAUGAGGAUCACCCAUGUGUU |  |  | 538 | 505
43 | UGCAUCAUAAUCAUGUAGGUGCUAGGUGAUACCAGCAUCGAAAGAUGCCCUUGGCAGCACCAACAUGAGGAUCACCCAUGUAAUA |  |  | 216 | 97.1
44 | AUGUAAGUGGUGUCACUGUGGUCUAGUGAUACCAGUAUCGAAAGAUACCCUUGGCAGCGCUAGAACAUGAGGAUCACCCAUGUUU | 68.8 | 34.3 |  | 
45 | AAGCUGACAAGAAGGUGUUCCUAAGCUGAUACCAGCCUGGAAACAGGCCCUUGGCAGCAGCACAUGAGGAUCACCCAUGUAAUAA | 118 | 79.2 |  | 
46 | AUAACAUGAGGAUCACCCAUGUAAGGUGAUACCAGACGAAGUAAAGUCCCUUGGCAGCACAAGCAUAGUUGCGAAUAUUGAUAGA |  |  | 469 | 63.1
47 | UUAUUUAUAAUGGAUACCAGUCGUAUGGCCCGGAAUCCUGACAUGAGGAUCACCCAUGUCGACCCUUGGCAGCUGUUAUGGGUUU | 14.5 | 24.6 |  | 
48 | UGUAACAUGAGGAUCACCCAUGUGAGUGAUACCAGAUUAGUAGUAGUCCCUUGGCAGCAUAUUGGGCGAGUGUAUAGUCUAUGCG |  |  | 165 | 221
49 | UCUACAUGAGGAUCACCCAUGUGCCAUGAUACCAGACAUGAAAAUGUCCCUUGGCAGCAUGGGUAGCGCAUCCGAAAGGAUGCGU |  |  | 32.2 | 657
50 | AGCCUCAUACAUGAGGAUCACCCAUGUGAUACCAGUCAGGAAACUGACCCUUGGCAGCGCAUGAGGAUCACCCAUGUGCGAGGCA | 43.5 | 192 |  | 
51 | GAUGAACUAUUUGAUACCAGACUACAUGAGGAUCACCCAUGUGAGUUUCGUCCUCUGCCAGUCCCUUGGCAGCAAAUAGUUUAUC | 18.9 | 194 |  | 
52 | CUUAUAGUAACUGAUACCAGUGUACUGACAUGAGGAUCACCCAUGUUGGGUUUUGUUGUACACCCUUGGCAGCAGAAUCUAUAAG | 69.5 | 86.6 |  | 
53 | UCUUUCUAUAGUGAUACCAGACGUACAUGAGGAUCACCCAUGUUACAUUCUUGGUUAAAAGUCCCUUGGCAGCACGAUUUGUUCG | 9.51 | 10.2 |  | 
